Data reported in ChEMBL document CHEMBL1143648, “3-[Substituted]-5-(5-pyridin-2-yl-2H-tetrazol-2-yl)benzonitriles: identification of highly potent and selective metabotropic glutamate subtype 5 receptor antagonists” (Bioorg Med Chem Lett, 2005).

Key:
[1] = target: T1, Metabotropic glutamate receptor 5 (Rattus norvegicus, UniProt P31424); assay: In vitro functional activity measured by changes in cytosolic [Ca2+] concentrations against rat metabotropic glutamate receptor 5
Procedure, shortened: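 A cell-based, high-throughput functional assay followed changes in cytosolic Ca2+ concentration by fluorescence detection.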

[2] = target: T1, Metabotropic glutamate receptor 5; assay: Ability to displace [3H]3-methoxy-5-(pyridin-2-ylethynyl)pyridine from binding to metabotropic glutamate receptor 5 in rat cortical membranes; format: cell membranes
Rattus norvegicus [3] = assay: Brain penetration measured by compound levels in plasma at a dose of 3 mg/kg upon intraperitoneal after 1 hr; format: functional, organism-based; design: dose 3 mg/kg
Procedure, shortened: (§1)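 Sprague–Dawley rats were dosed intraperitoneally at 10 or 3 mg/kg. Drug levels (µM) in brain and plasma were measured 1 h after dosing, and brain/plasma was expressed as a percentage.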

Rattus norvegicus [4] = assay: Effective dose for maximum occupancy in rat upon oral administration measured 30 min post administration; n = 6 - 7
Rattus norvegicus [5] = assay: Effective dose for maximum occupancy in rat upon intraperitoneal administration measured 1 hr post administration; n = 5 - 6; format: functional
Procedure, shortened: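 Receptor occupancy was measured in Sprague–Dawley rats (n = 5–6 per group) 1 h after intraperitoneal dosing. ED50 is given in mg/kg ip.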

Rattus norvegicus [6] = organism: Rattus norvegicus; assay: Ratio of compound levels in brain to that of plasma level was determined; format: functional; procedure, shortened: as §1
Rattus norvegicus [7] = assay: Brain penetration measured by compound levels in brain at a dose of 3 mg/kg upon intraperitoneal after 1 hr; format: functional; procedure, shortened: as §1
[8] = Half life in rat upon intravenous administration at a dose of 2 mg/kg; n = 2; format: ADME, organism-based; design: dose 2 mg/kg, route intravenous; settings: in vivo
Procedure, shortened: (§2)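 Sprague–Dawley rats (n = 2 per group) were given 2 mg/kg by the intravenous route for pharmacokinetic profiling.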

[9] = Clearance in rat upon intravenous administration at a dose of 2 mg/kg; n = 2; format: ADME, organism-based; design: dose 2 mg/kg, route intravenous; settings: plasma, read-out: Clp; procedure, shortened: as §2
[10] = Oral bioavailability in rat (dose 10 mg/kg p.o.); format: ADME, organism-based; settings: in vivo
Procedure, shortened: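 Rat pharmacokinetics compared oral dosing at 10 mg/kg (n = 3 Sprague–Dawley rats/group) with intravenous dosing at 2 mg/kg (n = 2 rats/group).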

[11] = Volume of distribution in rat upon intravenous administration at a dose of 2 mg/kg; n = 2; format: ADME, organism-based; design: dose 2 mg/kg, route intravenous; settings: in vivo; procedure, shortened: as §2
[12] = Maximum concentration in rat upon oral administration at a dose of 10 mg/kg; n = 3; format: ADME, organism-based; design: dose 10 mg/kg, route oral; settings: in vivo
Procedure, shortened: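 Sprague–Dawley rats (n = 3 per group) were given 10 mg/kg orally for pharmacokinetic profiling.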

Rattus norvegicus [13] = assay: Brain penetration measured by compound levels in plasma at a dose of 10 mg/kg upon intraperitoneal after 1 hr; format: functional, organism-based; design: dose 10 mg/kg; procedure, shortened: as §1
Rattus norvegicus [14] = assay: Brain penetration measured by compound levels in brain at a dose of 10 mg/kg upon intraperitoneal after 1 hr; format: functional; procedure, shortened: as §1

T1 sequence (P31424 whole entry): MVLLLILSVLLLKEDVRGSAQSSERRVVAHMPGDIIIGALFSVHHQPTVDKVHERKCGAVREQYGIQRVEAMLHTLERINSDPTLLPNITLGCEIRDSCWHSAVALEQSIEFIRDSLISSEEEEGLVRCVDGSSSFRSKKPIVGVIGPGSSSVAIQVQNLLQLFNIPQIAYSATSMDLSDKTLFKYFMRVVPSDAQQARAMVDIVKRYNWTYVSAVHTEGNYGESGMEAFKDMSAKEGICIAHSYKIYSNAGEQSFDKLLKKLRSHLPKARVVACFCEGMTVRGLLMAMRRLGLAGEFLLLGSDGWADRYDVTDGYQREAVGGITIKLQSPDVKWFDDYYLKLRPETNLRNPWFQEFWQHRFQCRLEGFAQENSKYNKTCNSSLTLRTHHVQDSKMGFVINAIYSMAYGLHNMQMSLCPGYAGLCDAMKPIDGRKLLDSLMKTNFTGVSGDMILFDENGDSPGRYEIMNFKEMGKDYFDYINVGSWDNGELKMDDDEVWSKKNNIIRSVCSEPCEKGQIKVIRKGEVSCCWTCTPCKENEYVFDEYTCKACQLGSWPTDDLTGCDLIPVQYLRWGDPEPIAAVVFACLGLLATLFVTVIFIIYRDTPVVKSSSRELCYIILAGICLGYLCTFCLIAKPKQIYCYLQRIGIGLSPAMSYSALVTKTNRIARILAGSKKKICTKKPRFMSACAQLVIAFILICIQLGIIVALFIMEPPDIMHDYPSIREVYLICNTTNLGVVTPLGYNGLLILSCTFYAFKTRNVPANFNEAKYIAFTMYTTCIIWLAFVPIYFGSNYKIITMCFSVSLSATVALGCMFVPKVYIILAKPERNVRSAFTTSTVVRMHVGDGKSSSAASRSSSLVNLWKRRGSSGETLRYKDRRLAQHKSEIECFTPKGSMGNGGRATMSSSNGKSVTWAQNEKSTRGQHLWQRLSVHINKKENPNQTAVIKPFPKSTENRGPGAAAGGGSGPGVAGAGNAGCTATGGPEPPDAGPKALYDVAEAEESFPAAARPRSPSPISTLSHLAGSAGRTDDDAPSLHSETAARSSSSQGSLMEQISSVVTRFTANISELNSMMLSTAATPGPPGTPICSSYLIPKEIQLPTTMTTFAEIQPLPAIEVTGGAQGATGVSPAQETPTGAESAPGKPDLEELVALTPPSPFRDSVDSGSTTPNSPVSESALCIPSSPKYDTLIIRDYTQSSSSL

Structure (SMILES)	IC50 [1] [nM]	Ki [2] [nM]	other results
N#Cc1cc(N)cc(-n2nnc(-c3ccccn3)n2)c1	308	95	–
N#Cc1cc(F)cc(-n2nnc(-c3ccccn3)n2)c1	–	–	Plasma levels (Rattus norvegicus [3]): 2.7 µM; Occ ED50 (Rattus norvegicus [4]): 3.6 mg/kg; Occ ED50 (Rattus norvegicus [5]): 1.3 mg/kg; Brain/Plasma (Rattus norvegicus [6]): 90%; Brain levels (Rattus norvegicus [7]): 2.4 µM; half-life [8]: 2.9 h
N#Cc1cc(OCc2ccccc2)cc(-n2nnc(-c3ccccn3)n2)c1	> 1000	> 600	–
Clc1cccc(-n2nnc(-c3ccccn3)n2)c1Cl	1270	> 600	–
N#Cc1cc(Cl)cc(-n2nnc(-c3ccccn3)n2)c1	7	26	–
COc1cc(C#N)cc(-n2nnc(-c3ccccn3)n2)c1	10	6	–
N#Cc1cc(-n2nnc(-c3ccccn3)n2)ccc1Cl	722	> 600	–
N#Cc1cccc(-n2ccc(-c3ccccn3)c2)c1	190	> 600	–
N#Cc1cc(Oc2cccnc2)cc(-n2nnc(-c3ccccn3)n2)c1	15	16	–
N#Cc1cc(F)cc(-n2ccc(-c3ccccn3)c2)c1	3	5	–
N#Cc1ccc(Cl)c(-n2nnc(-c3ccccn3)n2)c1	334	> 600	–
Cc1cc(C#N)cc(-n2nnc(-c3ccccn3)n2)c1	6	7	clearance [9]: 50 mL/min/kg; bioavailability [10]: 15%; Vd [11]: 1.4 L/kg; half-life [8]: 0.4 h; Cmax [12]: 800 nM
N#Cc1cc(O)cc(-n2nnc(-c3ccccn3)n2)c1	562	318	–
N#Cc1cc(F)cc(-n2nnc(-c3ncc[nH]3)n2)c1	47	–	–
N#Cc1cc(-n2nnc(-c3ccccn3)n2)cc([N+](=O)[O-])c1	42	42	–
N#Cc1cc(OCC2CC2)cc(-n2nnc(-c3ccccn3)n2)c1	975	271	–
N#Cc1cccc(-n2nnc(-c3ncc[nH]3)n2)c1	77	–	–
N#Cc1cccc(-n2nnc(-c3ccccn3)n2)c1	73	–	Plasma levels (Rattus norvegicus [13]): 10 µM; clearance [9]: 33 mL/min/kg; Brain levels (Rattus norvegicus [14]): 15 µM; bioavailability [10]: 100%; Occ ED50 (Rattus norvegicus [4]): 3 mg/kg; Occ ED50 (Rattus norvegicus [5]): 3 mg/kg; Brain/Plasma (Rattus norvegicus [6]): 150%; Vd [11]: 5 L/kg; half-life [8]: 6.9 h
c1ccc(-c2nnn(-c3cccc(-c4cccnc4)c3)n2)nc1	63	69	–
N#Cc1cc(C#N)cc(-n2nnc(-c3ccccn3)n2)c1	34	18	–
